In general, apparent Kd refers to a dissociation constant that holds for the conditions of the assay.

The data set concerns MS2 coat protein. Description: apparent Kd, MS2 coat protein; higher = weaker binding; RNA-MaP array; FMN 200 µM where present. An outline of the steps: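 Each design was made on Illumina sequencing-chip clusters by stalled E. coli RNA polymerase and titrated with SNAP-549-labelled MS2 coat protein from 0.7 or 1.5 nM, doubling to 3 µM, in the absence and then the presence of constant ligand. The buffer was 100 mM Tris-HCl pH 7.5, 80 mM KCl, 4 mM MgCl2, BSA, DTT, yeast tRNA and Tween-20. The apparent Kd is the median of filtered per-cluster fits of binding curves, with green signal normalised to red-channel RNA signal and control-cluster median Fmax.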

[1] abbreviates: designed as: OFF switch for flavin mononucleotide, no ligand.
The mark [2] stands for this setting: ligand present: flavin mononucleotide, designed as: OFF switch for flavin mononucleotide.
[3] abbreviates: designed as: ON switch for flavin mononucleotide, no ligand.
[4] abbreviates: ligand present: flavin mononucleotide, designed as: ON switch for flavin mononucleotide.

Regarding “GAUACGUCAGGAUAUCUGAUGUCUAACUUCGGUUAGACAUCAGAGAAGGGACAUGAGGAUCACCCAUGUAUCAA”, the “apparent Kd” value is, setting by setting: under setting [1], 42.6 nM; under setting [2], 56.7 nM.
Take “CGCUAUGACAUAGGAUAUUGGUACAUGAGGAUCACCCAUGUCAACUUUUUAGCAUAAUUUGUUGACAAGAAGGAUGUGGUAGCG”: the “apparent Kd” value is, setting by setting: under setting [3], 54.1 nM; under setting [4], 12.6 nM.
Turning to “AGCAUGUUUACAUGAGGAUCACCCAUGUUUAUUUAGGAUUUCAGAAGGUACAAUUUGUGUUAGAGUAAGGAUAUGAUAUAUGCG”, the “apparent Kd” value is, setting by setting: under setting [3], 12 nM; under setting [4], 8.48 nM.
The like results for “CGCGGACAAGAGAAGGCCAGACCUUGGAACCUAAGGCACCGCUAGGCAUGGAGGAUAUCUUGACAUGAGGAUCACCCAUGUACA” were, in that order, 109 nM and 40.9 nM.
The like results for “UAAAUAUUAAAAGGAUAUUCAUACCGGAAACGGACAUGAGGAUCACCCAUGUGGCGAAAGCCUUGGGAGAAGGUAUUAUAAAAU” were, in that order, 333 nM and 248 nM.
With “UUGGACAGCUAGAGCUGUUAAGUACAUGAGGAUCACCCAUGUCAGGAUAUCCUUCCGCAAUGCGAGGAGAAGGGACAGGGUCCC”, the “apparent Kd” value is, setting by setting: under setting [1], 64.7 nM; under setting [2], 149 nM.
As for “UGUCGGAGCAGAGGAUAUACAUGAGGAUCACCCAUGUAAAUGGAAGAAGACUGGAAACAGUCAAUGUAGAAGGCUGCUCCGACA”, the “apparent Kd” value came to 125 nM under setting [1] and 694 nM under setting [2].
The matching figures for “GUAUACGAUGAGGAUAUAUGAUAUCAAAGCAUCAUAGAAGGCAUCACAUGAGGAUCACCCAUGUGAUCUUCUAG”: 15.7 nM and 52.6 nM.
Turning to “UGAACUUCAGAGAAGGUCGGAUGGCAACGGUCCGAAGGAUAUCUGGAAACAUGAGGAUCACCCAUGUAACCGGGUGGAUGUCCU”, the “apparent Kd” value turned out to be 35 nM under setting [1] and 113 nM under setting [2].
As for “AAGAAACAUGAGGAUCACCCAUGUGUAAAUAUGGGAGGAUAUACAAGGACGUAAGUCAAGGUAGAAGGCCUAAGAA”, the “apparent Kd” value worked out at 172 nM under setting [3] and 32.7 nM under setting [4].
Take “GCCAUCGCAUGAGGAUAUGCUCGGGUUUCCCGAGCAGAAGGCAUGUAAUAAGACAUGAGGAUCACCCAUGUAGUUAAGAUGGCA”: the “apparent Kd” value is 7.48 nM under setting [3] and 5.3 nM under setting [4].
“GAGUGGAAGGCCGCUACAUGAGGAUCACCCAUGUGCUAAGCACAGGAUAUCGCGCGGACCCGGCGCGAGAAGGGUGACGGCCUG”: the “apparent Kd” value is, setting by setting: under setting [3], 463 nM; under setting [4], 268 nM.
As for “GUAGCAUAAUCAGGAUAUUCAGCGAAUAGAUAGACAUGAGGAUCACCCAUGUGGCGAAAGCCUCGGGAGAAGGGAUAAUGCUAC”, the “apparent Kd” value is, setting by setting: under setting [3], 168 nM; under setting [4], 54 nM.
As to “GGUUGUCAUCGUCAUCCUUUCGGUACAUGAGGAUCACCCAUGUAGGAUAUGCUGCGCUCGGUGUGGCAGAAGGGCGUGUGUGUU”, the “apparent Kd” value reads like this: under setting [1], 23.8 nM; under setting [2], 40.3 nM.
As for “AUAUGAUAGAUAGGAUAUACUGAGGUUGAAUGGGUAGAAGGAUCGAUAGGGAAGACUACAUGAGGAUCACCCAUGUUGUGUAUU”, the “apparent Kd” value came out at 151 nM under setting [3] and 81.6 nM under setting [4].
Turning to “GUGGUCAGACAUGAGGAUCACCCAUGUGGAAUAAAUAACAGACAGGAUAUCCAAUAUAGGAUAUAGGAGAAGGGUCGAUUGGUG”, the “apparent Kd” value reads like this: under setting [3], 73.1 nM; under setting [4], 74.2 nM.
Regarding “CAGCAAUGUAAGAAGGCUGCUCCGAUUAGGAGCAGAGGAUAUUACAUGAGGAUCACCCAUGUAUAAAAUAAUAGCUGAAAUAAU”, the “apparent Kd” value reads like this: under setting [1], 6.37 nM; under setting [2], 7.69 nM.
Turning to “GUACCUUAUGAGAAGGCGAUCAUGAAACAUGAUCGAGGAUAUCAUGUAAACAUGAGGAUCACCCAUGUAUGGGUAUUAUGGUAA”, the “apparent Kd” value by setting is: under setting [3], 31.8 nM; under setting [4], 10.2 nM.
For “GUGUAGAUAGGAUAUACGAGAGUCUAGCGAAGCUAGAUUCUACAUGAGGAUCACCCAUGUAGAAGGGUCUACAC”, the “apparent Kd” value by setting is: under setting [1], 16.5 nM; under setting [2], 19.2 nM.
With “AGUCGGCGAGGAUAUACAUGAGGAUCACCCAUGUAUGAUCCUAGACCUGUAGGUCCAUGUAGAAGGCGCUGACA”, the “apparent Kd” value reads like this: under setting [1], 63.6 nM; under setting [2], 29.1 nM.
The matching figures for “AAAAAGUCAGGAUAUGUAGCAAAAGGUGAUCAAAAAAAGCUACAGAAGGGACAUGAGGAUCACCCAUGUAAAAA”: 262 nM and 336 nM.
For “GUAGCAUACCGAGGAUAUUCAGGGCGUGGAUAUACAUGAGGAUCACCCAUGUGGCGGAAGCCUAGGGAGAAGGCGGGAUGCUAC”, the “apparent Kd” value by setting is: under setting [3], 22.3 nM; under setting [4], 15.5 nM.
Take “GAGAAGAGGGAAGGAUAUACAUGAGGAUCACCCAUGUAGAUAGGUAUAAUAGGUUGUUGUAGUAUGUAGAAGGUCCGGUUUGUU”: the “apparent Kd” value came to 18.9 nM under setting [1] and 22.5 nM under setting [2].
As to “AACGGGUGGGUAGGAUAUGGCCAUGUCUCAUUGCUAGAAGGACCAGCUGCUACAUGAGGAUCACCCAUGUCGUAGUGCACCCAG”, the “apparent Kd” value turned out to be 105 nM under setting [3] and 15.6 nM under setting [4].
Take “CGUAUGUGAGGAUAUGACAAUGGUAUCUUCGGAUACCAUUGUCAGAAGGAACAUGAGGAUCACCCAUGUAGAUC”: the “apparent Kd” value is 53.2 nM under setting [1] and 110 nM under setting [2].
“AGUGUCAUCGAGAAGGCCUCAACAUGAGGAUCACCCAUGUUGUAAUAUGGGAGGAUAUCGAUGAUACAGCUACGUUUCGUAGCA”: the “apparent Kd” value under setting [3] was found to be 20.7 nM and the “apparent Kd” value under setting [4] amounted to 5.79 nM.
For the sequence “GCCUCACAUGAGGAUCACCCAUGUCAGGAUAUGCCGAUCUUAUGGUCUGGUACGACGAGCAGAAGGGACAUGCA”, the “apparent Kd” value reads like this: under setting [1], 19.5 nM; under setting [2], 57.9 nM.
As to “UUGAUUUUGUAAGGAUAUACUCUGUGAUGAAGAGUAGAAGGUACUUACAUGAGGAUCACCCAUGUUUAACGAGAUACUAAUCGU”, the “apparent Kd” value reads like this: under setting [3], 62.8 nM; under setting [4], 31.3 nM.
In the case of “GGAUAGGACAGAGGAUAUACGUGCAAGAGAUACUAGCAAAAUUUCCUCACAUGAGGAUCACCCAUGUAGAAGGCUGUCCUAUCG”, the “apparent Kd” value under setting [1] was 57.4 nM and the “apparent Kd” value under setting [2] was determined as 331 nM.
With “UAAAUUAACAAGAAGGCUAACAUGAGGAUCACCCAUGUUGUACAUGGAUAUAGAGGAUAUUGCUAAUUAUUAUUUAUCAUAAUU”, the “apparent Kd” value by setting is: under setting [1], 23.6 nM; under setting [2], 18.3 nM.
Regarding “AUGCAGCUACCACAGGAUAUACGUGGAUCGACAUGAGGAUCACCCAUGUAUAUCCUAAUAAUUGCGUAGAAGGGUGGUCAGCUGC”, the “apparent Kd” value reads like this: under setting [3], 1540 nM; under setting [4], 103 nM.
As for “GACAUCGCAGGAUAUUAUUGUUUGUACAUGAGGAUCACCCAUGUUAAUUGGGUUAAUGUUUAAGAAGGGCGGUGUC”, the “apparent Kd” value under setting [1] was found to be 642 nM and the “apparent Kd” value under setting [2] came to 557 nM.
In the case of “GGUACUCAAAGAGUACUGUUUUGAACAUGAGGAUCACCCAUGUAGGAUAUGCGAGUUUUGAAUUUGCAGAAGGACAUUUUUAGC”, the “apparent Kd” value reads like this: under setting [1], 17.2 nM; under setting [2], 18.9 nM.
In the case of “GUAGCAUACCGAGGAUAUUCAUACCGGAAACGGACAUGAGGAUCACCCAUGUUGCGAAAGCAUUGGGAGAAGGCGGAAUGCUAC”, the “apparent Kd” value by setting is: under setting [3], 919 nM; under setting [4], 55.8 nM.
With “CCGGAAAUGUAGGAUAUAGGAGUCGAUAGACACCUAGAAGGGCAUACAUGAGGAUCACCCAUGUGUCCUACCGG”, the “apparent Kd” value under setting [1] was found to be 13.7 nM and the “apparent Kd” value under setting [2] is 15.8 nM.
Turning to “AGUCGGCGAGGAUAUACAUGAGGAUCACCCAUGUGUGAUCCUAGACCUGUAGGUCCAUGUAGAAGGCGCUGACA”, the “apparent Kd” value under setting [1] is 19.6 nM and the “apparent Kd” value under setting [2] came to 23.6 nM.
As for “GGUGUACAUGAGGAUCACCCAUGUCGACCGCUCACAGGAUAUUUAAUACAAACUGGUAGCGGAGAAGGGUGAGGAA”, the “apparent Kd” value runs as follows: under setting [3], 295 nM; under setting [4], 312 nM.
On to “GCGUUUGUAUCACAUGUAUUACAUGAGGAUCACCCAUGUUACUAGGAUAUGUAUUAGUAUUUUCAACAGAAGGAGUAAGAACGC”, for which the “apparent Kd” value reads like this: under setting [1], 18.8 nM; under setting [2], 23.5 nM.
Turning to “UGAAAUCAUGUAGGAUAUGCAUGGCGAAGCUACGCAGAAGGACAUGAGGAUCACCCAUGUUCUGGCUACCGAGUUCGGUGGCAA”, the “apparent Kd” value reads like this: under setting [1], 22.1 nM; under setting [2], 105 nM.
As to “UUGGACGUCGUAGGAUAUGUAGGAUAUUCCUACAUGAGGAUCACCCAUGUUGACAUGGAAGUAGGACAGAAGGACGAUGUCCAU”, the “apparent Kd” value reads like this: under setting [3], 497 nM; under setting [4], 23.1 nM.
On to “UACUUCCGAGGAUAUACAUGAGGAUCACCCAUGUGCUUCAGCAUCGAAAGAUGCAUGGGUAGAAGGCGGUAGUU”, for which the “apparent Kd” value reads like this: under setting [1], 44.6 nM; under setting [2], 50.4 nM.
For “GCGCCAUCGUGAGAUGGCGUACCAACAUGAGGAUCACCCAUGUAGGAUAUCGAUUGCUUUGCAGUCGAGAAGGGCAUGAUAAGU”, the “apparent Kd” value under setting [1] is 22 nM and the “apparent Kd” value under setting [2] is 28.4 nM.
Consider “AUCCGGGCCCAGAAGGUGCCAGCGAGAGCUGCACAUGAGGAUCACCCAUGUUGUCGGUGACGACGCAAGGAUAUGGGCCCGGAU”, for which the “apparent Kd” value under setting [3] amounted to 24.4 nM and the “apparent Kd” value under setting [4] turned out to be 6.89 nM.
On to “UUUUAACAUGAGGAUCACCCAUGUGAGGAUAUCGUAUUUUUUAUUAAUAUUAAUAAAACGAGAAGGCACAUUUU”, for which the “apparent Kd” value was determined as 95.5 nM under setting [1] and 97.3 nM under setting [2].
“AAUAAUUAGUAAGGAUAUACUAGCGAUUAGCUUGUAGAAGGUACAGUCUUAUGUAUAACAUGUUAACAUGAGGAUCACCCAUGU”: the “apparent Kd” value under setting [3] was 68.9 nM and the “apparent Kd” value under setting [4] came to 29.3 nM.
The like results for “UAAUAAUUAUGAGGAUAUAUACAACAUGAGGAUCACCCAUGUACCCAUGUAGUAGAAGGCAUAUUUUUAUUUAAUAAUAUAAUU” were, in that order, 79.4 nM and 33.9 nM.
Take “UUACAGCAAGGAUAUACAUGAGGAUCACCCAUGUAUGCGUGUUCGAGAGAGGCCUACGGUAGAAGGUGCAUGUU”: the “apparent Kd” value turned out to be 24.1 nM under setting [1] and 22.4 nM under setting [2].
Consider “AAUAACAGAGGAUAUACUGUUUUAUGUGUUUGUUGUUUUAAACAUGAGGAUCACCCAUGUAGAAGGCUGAAUAA”, for which the “apparent Kd” value is, setting by setting: under setting [1], 19.3 nM; under setting [2], 20.3 nM.

The values above are taken from the EternaBench riboswitch data.
